Assay results published in PMC2532710 (Nucleic Acids Research, 2008).
“Also recorded” adds a separate entry of the source.

What was measured:
[1] = test system: replication fork substrate; assay: 2-AP fluorescence quenching, replication fork; assay type: binding; details: 2-AP fluorescence-based solution assay
How it was run: (§1)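 Substrates were annealed from oligos (boiled 5 min, slow-cooled), gel-purified on native 12% PAGE and quantified spectrophotometrically. After ≥10 min equilibration, emission was read at 330–430 nm (excitation 315 nm). Adenine-substituted spectra were subtracted, and fold decrease at 370 nm was taken versus no peptide.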

Cre/HJ complex = details: cited from earlier work
HJ-4AP1 = assay: 2-AP fluorescence titration of additional peptides, HJ-4AP1; assay type: binding; details: for 2-AP quenching / interaction with 4AP1 in HJ: 0.2 μM substrate, pH 7.8, 100 mM NaCl, 1.6% DMSO, peptide dimer 0.05-6.4 μM
How it was run: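 Test peptides (C-terminal amides, dissolved in DMSO) titrated as dimers at 0.05, 0.2, 0.8, 3.2 and 6.4 μM into 0.2 μM 2-AP-labelled HJ in 20 mM Tris-HCl pH 7.8, 100 mM NaCl, 1 mM EDTA, 1.6% DMSO at 24°C. Equilibrated ≥3 min with stirring. Excitation 315 nm, emission 365–375 nm. Adenine-substituted junction spectrum subtracted.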

protein-free HJ DNA [2] = assay: peptide/RecG band shift assay on HJ; assay type: binding; details: data not shown
human RAD54 protein = details: cited from earlier work
RecG helicase = details: cited from earlier work
RuvABC complex = details: cited from earlier work
HJ substrate [3] = assay: 2-AP fluorescence quenching, HJ substrate; assay type: binding; details: center of both HJ and replication forks
How it was run: as §1

protein-free HJ DNA [4] = details: cited from earlier work
[5] = test system: replication fork substrates; details: ref K. Kepple, Ph.D. Thesis, 2006; cited from earlier work
(WRWYCR)2 [6] = target: T1, (WRWYCR)2 (synthetic); assay: 2-AP fluorescence quenching
T1 chain: WRWYCR

(WRWYCR)2 [7] = target: T1, (WRWYCR)2; assay: 2-AP fluorescence quenching
(KWWCRW)2 = target: T2, (KWWCRW)2 (synthetic); assay: 2-AP fluorescence quenching
T2 chain: KWWCRW

WKHYNY = target: T3, WKHYNY (synthetic); assay: 2-AP fluorescence quenching
T3 chain: WKHYNY

[8] = test system: central thymine bases of HJ; details: bound to HJ; cited from earlier work
HJ substrate [9] = assay: dissociation from HJ; assay type: binding
flayed duplex DNA = details: cited from earlier work
(WRWYCR)2 [10] = target: T1, (WRWYCR)2; assay: EMSA
RecG = target: T4, RecG (Escherichia coli, UniProt P24230 1-693); assay: EMSA
T4 sequence: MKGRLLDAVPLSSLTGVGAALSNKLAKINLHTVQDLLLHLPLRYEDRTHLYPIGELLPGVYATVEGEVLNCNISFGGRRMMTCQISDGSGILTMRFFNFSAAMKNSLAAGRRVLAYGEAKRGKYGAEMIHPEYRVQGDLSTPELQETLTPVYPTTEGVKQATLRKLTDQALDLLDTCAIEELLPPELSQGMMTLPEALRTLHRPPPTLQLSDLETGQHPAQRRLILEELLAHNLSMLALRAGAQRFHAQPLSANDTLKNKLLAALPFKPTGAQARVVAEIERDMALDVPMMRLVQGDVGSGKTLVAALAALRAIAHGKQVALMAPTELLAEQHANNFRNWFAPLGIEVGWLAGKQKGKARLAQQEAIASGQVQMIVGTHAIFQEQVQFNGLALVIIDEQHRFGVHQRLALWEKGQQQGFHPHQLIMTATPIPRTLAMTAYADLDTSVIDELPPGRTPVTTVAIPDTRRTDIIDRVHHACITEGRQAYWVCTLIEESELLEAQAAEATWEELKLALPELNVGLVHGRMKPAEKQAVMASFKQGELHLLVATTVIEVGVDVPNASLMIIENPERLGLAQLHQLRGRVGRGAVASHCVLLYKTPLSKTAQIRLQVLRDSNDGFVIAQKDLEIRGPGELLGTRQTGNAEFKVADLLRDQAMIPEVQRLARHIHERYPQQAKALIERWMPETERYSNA

## KWWCRW
[1]
  binding to replication fork-like substrates: bind to replication fork-like substrates

## WRWYCR
[1]
  binding to replication fork-like substrates: bind to replication fork-like substrates

## WKHYNY
Cre/HJ complex
  quenching effect on 2-AP with Cre/HJ complex: concentration-dependent quenching effect on 2-AP
HJ-4AP1
  2-AP quenching / interaction with 4AP1 in HJ: does not interact; also recorded: almost no quenching
HJ-4AP1; up to 32-fold excess of peptide dimer (6.4 μM)
  2-AP quenching: little if any effect
protein-free HJ DNA [2]; gel shift assays
  binding to protein-free HJ: has not been detected; also recorded: does not bind protein-free junctions

## (KWWCRW)2 (disulfide)
Human RAD54 protein
  inhibition of D-loop unwinding activity: inhibit the D-loop unwinding activity
RecG helicase
  inhibition of unwinding of branched DNA substrates by RecG: inhibit unwinding of branched DNA substrates
HJ-4AP1
  2-AP quenching / interaction with 4AP1 in HJ: interacts with 4AP1 in the HJ substrate
RuvABC complex
  inhibition of HJ resolution by RuvABC: inhibit
RuvABC complex; read-out: IC50, RuvABC
  IC50: ~50 nM
HJ substrate [3]
  quenching of 2-AP in the center of HJ and replication forks: quench the fluorescence of 2-AP bases
protein-free HJ DNA [4]
  binding to free HJ DNA: bind specifically to free HJ DNA
protein-free HJ DNA [4]; data not shown
  potency relative to (WRWYCR)2: nearly as potent as (WRWYCR)2
protein-free HJ DNA [4]; gel shift and footprinting assays, data not shown
  binding to protein-free junctions: binds to protein-free junctions
[5]
  binding to replication forks by band shift: unable to detect binding

B1: Fork-4AP2 (complete fork) (structured_DNA)
DNA 1: CGCGGTACGGCCGGAAGCCTGGTTTACAATGCAAGCTTGACTGGCAGCCC
DNA 2: GCGTCGAGTCGGCTGCAGAGGTATAAAACCAGGCTTCCGGCCGTACCGCG
DNA 3: GGGCTGCCAGTCAAGCTTGCATTGT
DNA 4: TATACCTCTGCAGCCGACTCGACGC
modifications: one A of strand 4 is 2-aminopurine (AP2; underline lost)
(WRWYCR)2 [6]
  binding signal: 2 fold quenching (max)
(WRWYCR)2 [7]
  Kd: 63.5 ± 12 nM

B2: HJ-4AP2 (structured_DNA)
DNA 1: B1 DNA 1
DNA 2: GGGCTGCCAGTCAAGCTTGCATTGTTGGAGGTACTGTTAGGAATTCTCCAAGTGACTCGG
DNA 3: CCGAGTCACTTGGAGAATTCCTAACAGTACCTCCATATACCTCTGCAGCCGACTCGACGC
DNA 4: B1 DNA 2
modifications: one A near junction center of strand 4 is 2-aminopurine (AP2; underline lost)
(WRWYCR)2 [7]
  Kd: 14.3 ± 3.2 nM

B3: Oligo (strand 4 AP2) (ssDNA)
DNA: B1 DNA 2
modifications: one A is 2-aminopurine (AP2; underline lost)
(WRWYCR)2 [7]
  Kd: 731 ± 134 nM

B4: Lead-4AP2 (leading strand fork) (structured_DNA)
DNA 1: B1 DNA 1
DNA 2: B1 DNA 2
DNA 3: GGGCTGCCAGTCAAGCTTGCATTGT
modifications: one A of strand 4 is 2-aminopurine (AP2; underline lost)
(WRWYCR)2 [7]
  Kd: 132 ± 32.8 nM

B5: Flayed-4AP2 (structured_DNA)
DNA 1: B1 DNA 1
DNA 2: B1 DNA 2
modifications: one A of strand 4 is 2-aminopurine (AP2; underline lost)
(WRWYCR)2 [7]
  Kd: 628 ± 107 nM

B6: HJ-4AP1 (structured_DNA)
DNA 1: B1 DNA 1
DNA 2: B2 DNA 2
DNA 3: B2 DNA 3
DNA 4: B1 DNA 2
modifications: one A of strand 4 is 2-aminopurine (AP1; underline lost)
(KWWCRW)2
  binding result: binds
WKHYNY
  binding result: no binding

B7: Lag-4AP2 (lagging strand fork) (structured_DNA)
DNA 1: B1 DNA 1
DNA 2: B1 DNA 2
DNA 3: TATACCTCTGCAGCCGACTCGACGC
modifications: one A of strand 4 is 2-aminopurine (AP2; underline lost)
(WRWYCR)2 [7]
  Kd: 79.2 ± 17.3 nM

B8: RecG: monomeric RecG helicase of Escherichia coli (protein, UniProt P24230 1-693, looked up)
ATP-dependent DNA helicase …: T4 sequence
[8]
  increase in KMnO4 sensitivity of central thymine bases: ~2 fold
protein-free HJ DNA [2]; 50 ng nonspecific dsDNA
  Kd of RecG by gel mobility shift relative to peptide: very similar
HJ substrate [9]; 0.02 μM RecG, 1 nM labeled HJ, 0.2 μM unlabeled HJ, 4°C
  time for half of bound RecG to dissociate: 25 min
HJ substrate [9]; RecG/HJ vs (WRWYCR)2/HJ
  dissociation faster than peptide complex: ~2 X
Flayed duplex DNA
  fold lower affinity for flayed DNA than HJ: ≤ 100 fold

B9: HJ (oligos 1-4) (structured_DNA)
DNA 1: CGCGGTACGGCCGGAAGCCTGCTTTTTTATACAAGCTTAACTCCC
DNA 2: GGGAGTTAAGCTTGTATAAATGAGGTACTGTTAGGAATTCTCCAAGTGACTACGG
DNA 3: CCGTAGTCACTTGGAGAATTCCTAACAGTACCTCATTTATACCTGCAGCCGACGC
DNA 4: GCGTCGGCTGCAGGTATAAAAAAGCAGGCTTCCGGCCGTACCGCG
(WRWYCR)2 [10]
  Kd: 12.5 nM
RecG
  binding result: binds
